Reference: ChEMBL document CHEMBL2146379, “Antimetastatic effect of sulfamate carbonic anhydrase IX inhibitors in breast carcinoma xenografts” (J Med Chem, 2012)
One block for each molecule: values may come before it. Activity calls are given as the source filed them. The rule behind the calls is not given here.

Columns and labels:
Carbonic anhydrase 9 = Carbonic anhydrase 9 (Homo sapiens, UniProt Q16790); test: Inhibition of human recombinant transmembrane CA9 preincubated for 15 mins by stopped-flow CO2 hydration method
Procedure, shortened: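 Stopped-flow CO₂ hydration with in-house recombinant human CA, CO₂ 1.7−17 mM. Inhibitor diluted in water from 0.1 mM stock down to 0.01 nM, preincubated with enzyme 15 min at room temperature. Initial velocity from ≥6 traces of the first 5−10% of reaction, uncatalyzed rate subtracted.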

MDA-MB-231 [1] = test: Antimetastatic activity against EGFP tagged human MDA-MB-231 cells expressing CA9 assessed as inhibition of cell migration under anoxic condition after 24 hrs by scratch-wound assay; format: functional, cell-based
Procedure, shortened: (§1)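 Scratch-wound migration in confluent monolayers of RPMI 1640/10% FCS/2 mM glutamine-grown cells (eGFP-tagged MDA-MB-231, WRO, FTC-133; untagged RT112, HCT116). Incubation 24 h in normoxia or anoxia with DMSO or inhibitor at increasing concentrations (3.3, 10, 33 μM tested). Wound closure imaged by fluorescence. n = 3 per concentration per cell line; mean ± SEM, Student's t test.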

HCT-116 [2] = test: Antimetastatic activity against human HCT116 cells xenografted in mouse assessed as inhibition of lung metastasis; format: functional
Mus musculus [3] = test: Toxicity in nu/nu CBA mouse xenografted with EGFP tagged human MDA-MB-231 cells expressing CA9 assessed as change in body weight at 10 mg/kg, ip administered 5 days on 2 days off; format: organism-based; parameters: dose 10 mg/kg, route intraperitoneal; conditions: in vivo
Procedure, shortened: (§2)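 Female nu/nu CBA mice, 10−12 weeks old, 8 per group, injected orthotopically into the fourth inguinal nipple with eGFP-MDA-MB-231 cells (5 × 10⁷ cells/mL in 1:1 serum-free RPMI/Matrigel). From 150 mm³ tumors, dosed 10 mg/kg ip daily (saline, 4% DMSO), 5 days on/2 off. Callipers 3×/week; health checked daily; body weight tracked. Culled at 1000 mm³; lung metastasis by ex vivo clonogenic assay.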

MDA-MB-231 [4] = test: Antimetastatic activity against EGFP tagged human MDA-MB-231 cells expressing CA9 assessed as inhibition of cell migration under anoxic condition at 33 uM after 24 hrs by scratch-wound assay; format: functional; conditions: MDA-MB-231, 24 h; procedure, shortened: as §1
MDA-MB-231 [5] = test: Antimetastatic activity against EGFP tagged human MDA-MB-231 cells expressing CA9 assessed as inhibition of cell migration under anoxic condition at 3.3 uM after 24 hrs by scratch-wound assay; format: functional; conditions: MDA-MB-231, 24 h; procedure, shortened: as §1
[6] = Antimetastatic activity against EGFP tagged human WRO cells expressing CA9 assessed as inhibition of cell migration under anoxic condition at 100 uM after 24 hrs by scratch-wound assay; format: functional
MDA-MB-231 [7] = test: Cytotoxicity against EGFP tagged human MDA-MB-231 cells expressing CA9 at 100 uM; format: functional, cell-based
FTC-133 = test: Antimetastatic activity against EGFP tagged human FTC-133 cells expressing CA9 assessed as inhibition of cell migration under anoxic condition at 33 uM after 24 hrs by scratch-wound assay; format: functional, cell-based; procedure, shortened: as §1
MDA-MB-231 [8] = test: Antimetastatic activity against EGFP tagged human MDA-MB-231 cells expressing CA9 xenografted in nu/nu CBA mouse tumor assessed as reduction in metastasic burden in lungs at 10 mg/kg, ip, administered 5 days on 2 days off measured on day 10 by clonogenic assay; format: functional, organism-based; parameters: dose 10 mg/kg; procedure, shortened: as §2
MDA-MB-231 [9] = test: Antimetastatic activity against EGFP tagged human MDA-MB-231 cells expressing CA9 assessed as inhibition of cell spreading under anoxic condition at 33 uM after 60 mins by phalloidin staining; format: functional, cell-based
MDA-MB-231 [10] = test: Antimetastatic activity against EGFP tagged human MDA-MB-231 cells expressing CA9 assessed as inhibition of cell migration under anoxic condition at 10 uM after 24 hrs by scratch-wound assay; format: functional; conditions: MDA-MB-231, 24 h; procedure, shortened: as §1
RT-112 = test: Antimetastatic activity against CA9 deficient human RT112 cells assessed as inhibition of cell migration under anoxic condition at 33 uM after 24 hrs by scratch-wound assay; format: functional, cell-based; procedure, shortened: as §1
Mus musculus [11] = test: Toxicity in nu/nu CBA mouse xenografted with EGFP tagged human MDA-MB-231 cells expressing CA9 assessed as signs of intolerance at 10 mg/kg, ip administered 5 days on 2 days off; format: organism-based; parameters: dose 10 mg/kg, route intraperitoneal; conditions: in vivo; procedure, shortened: as §2
MDA-MB-231 [12] = test: Antimetastatic activity against EGFP tagged human MDA-MB-231 cells expressing CA9 assessed as inhibition of cell spreading under normoxic condition at 33 uM after 60 mins by phalloidin staining; format: functional, cell-based
MDA-MB-231 [13] = test: Antitumor activity against EGFP tagged human MDA-MB-231 cells expressing CA9 xenografted in nu/nu CBA mouse assessed as tumor growth inhibition at 10 mg/kg, ip administered 5 days on 2 days off; format: functional, organism-based; parameters: dose 10 mg/kg; procedure, shortened: as §2
HCT-116 [14] = test: Antimetastatic activity against human HCT116 cells assessed as stimulation of cell migration under anoxic condition at 33 uM after 24 hrs by scratch-wound assay; format: functional; procedure, shortened: as §1
MDA-MB-231 [15] = test: Antimetastatic activity against EGFP tagged human MDA-MB-231 cells expressing CA9 assessed as inhibition of cell migration under normoxic condition after 24 hrs by scratch-wound assay; format: functional, cell-based; procedure, shortened: as §1

Ki (Carbonic anhydrase 9): 9 nM
Compound: CN(C)c1ccc(NC(=O)Nc2ccc(OS(N)(=O)=O)cc2)cc1
inhibition (MDA-MB-231 [1]): inactive

Compound: Cc1cc(C)cc(NC(=O)Nc2ccc(OS(N)(=O)=O)cc2)c1
inhibition (HCT-116 [2]): inactive
Activity (Mus musculus [3]): Non-toxic
inhibition at 33 µM (MDA-MB-231 [4]): 50%
inhibition at 3.3 µM (MDA-MB-231 [5]): 5%
inhibition at 100 µM [6]: 41%
Activity (MDA-MB-231 [7]): Active
inhibition (FTC-133): Active
Activity (MDA-MB-231 [8]): Active
inhibition (MDA-MB-231 [9]): Active
inhibition at 10 µM (MDA-MB-231 [10]): 21%
inhibition (RT-112): inactive
Activity (Mus musculus [11]): Non-toxic
inhibition (MDA-MB-231 [12]): inactive
growth inhibition (GI) (MDA-MB-231 [13]): inactive
Activity (HCT-116 [14]): 44%

Compound: COc1ccc(NC(=O)Nc2ccc(OS(N)(=O)=O)cc2)cc1
inhibition (MDA-MB-231 [1]): inactive

Compound: NS(=O)(=O)Oc1ccc(NC(=O)Nc2ccc([N+](=O)[O-])cc2)cc1
inhibition (MDA-MB-231 [15]): Active
inhibition (MDA-MB-231 [1]): Active

Compound: NS(=O)(=O)Oc1ccc(NC(=S)Nc2ccc(-c3c4ccc(=O)cc-4oc4cc(O)ccc34)c(C(=O)O)c2)cc1
inhibition (MDA-MB-231 [1]): inactive

Compound: NS(=O)(=O)Oc1ccc(NC(=O)Nc2ccc(Cl)cc2)cc1
inhibition (MDA-MB-231 [15]): Active
inhibition (MDA-MB-231 [1]): Active

Compound: NS(=O)(=O)Oc1ccc(NC(=O)Nc2ccc(Oc3ccccc3)cc2)cc1
inhibition at 33 µM (MDA-MB-231 [4]): 49%

Compound: NS(=O)(=O)Oc1ccc(NC(=O)Nc2c(F)c(F)c(F)c(F)c2F)cc1
inhibition at 33 µM (MDA-MB-231 [4]): 32%

Compound: NS(=O)(=O)Oc1ccc(NC(=O)Nc2ccc(F)cc2)cc1
inhibition (MDA-MB-231 [15]): Active
inhibition (MDA-MB-231 [1]): Active

Ki (Carbonic anhydrase 9): 14 nM
Compound: NS(=O)(=O)Oc1ccc(-[n+]2c(-c3ccccc3)cc(-c3ccccc3)cc2-c2ccccc2)cc1
inhibition (MDA-MB-231 [1]): inactive
